# Published values gathered from unrelated publications.
# Lines come from different studies, so protocols differ.
SMILES,test system,setting,Cmax
COc1cc(C(=O)c2nc(-c3cccc4[nH]ccc34)c[nH]2)cc(OC)c1OC,"male CD-1 mouse, plasma","intraperitoneal, 15 mg/kg",1870 ng/mL
CC(C)[C@]12O[C@H]1[C@@H]1O[C@]13[C@]1(O[C@H]1C[C@H]1C4=C(CC[C@@]13C)C(=O)OC4)[C@@H]2O,"SCID mouse, plasma","intravenous, 0.6 mg/kg",1290 ng/mL
C[C@@H](O)[C@@H]1NC(=O)CNC(=O)[C@H](Cc2c[nH]cn2)NC(=O)[C@H](Cc2c[nH]c3ccccc23)NC(=O)[C@H](CC(N)=O)NC(=O)CNC(=O)C[C@@H](C(=O)N[C@@H](Cc2c[nH]c3ccccc23)C(=O)N[C@@H](Cc2ccccc2)C(=O)N[C@@H](Cc2ccccc2)C(=O)N[C@@H](CC(N)=O)C(=O)N[C@@H](Cc2ccc(O)cc2)C(=O)N[C@@H](Cc2ccc(O)cc2)C(=O)N[C@@H](Cc2c[nH]c3ccccc23)C(=O)O)NC(=O)[C@@H]2CCCN2C(=O)[C@H](CO)NC1=O,"mouse, plasma","intravenous, 3 mg/kg",11400 ng/mL
Cc1[nH]c(C)c(S(=O)(=O)Nc2ccc(S(F)(F)(F)(F)F)cc2)c1C(=O)N1CCC(F)(F)C1,"mouse, plasma","intraperitoneal, 40 mg/kg",31 µM
CC(C)=CCC[C@](C)(O[C@@H]1O[C@H](CO)[C@@H](O)[C@H](O)[C@H]1O)[C@H]1CC[C@]2(C)[C@@H]1[C@H](O)C[C@@H]1[C@@]3(C)CC[C@H](O)C(C)(C)[C@@H]3CC[C@]12C,"mouse, plasma","oral, 10 mg/kg",107 ng/mL
N=C(N)NCCC[C@H](NC(=O)[C@H](Cc1ccccc1)NC(=O)[C@H](CCC(N)=O)NC(=O)OCc1ccccc1)C(=O)c1nccs1,"female C57BL/6 mouse, plasma","intravenous, 5 mg/kg",3460 ng/mL
O=C1CCC(N2Cc3c(ccc4c3OCC43CCN(Cc4ccccc4)CC3)C2=O)C(=O)N1 (centres unmarked),"male CD-1 mouse, plasma","intravenous, 1 mg/kg",299 ng/mL
CCOC(=O)c1c(NC(=O)CNC(C)C)sc2c1CCCCC2,"male mouse, brain","intraperitoneal, 100 mg/kg, single dose",15800 ng/g
